Experimental data reported in ChEMBL document CHEMBL4765226, “Identification of a Human Toll-Like Receptor (TLR) 8-Specific Agonist and a Functional Pan-TLR Inhibitor in 2-Aminoimidazoles” (J Med Chem, 2016).
Activity calls are given as the source filed them. The rule behind the calls is not given here.

Tests used:
Format in all cases: cell-based
[1] = molecular target: T1, Toll-like receptor 8 (Homo sapiens) (UniProt Q9NR97); assay: Agonist activity at human TLR8 stably expressed in HEK293 cells cotransfected with secreted alkaline phosphatase assessed as induction of NFkappaB activation by measuring maximal response by quanti-blue SEAP reporter gene-based spectrophotometric method; conditions: filed as agonist
T1 sequence (whole entry): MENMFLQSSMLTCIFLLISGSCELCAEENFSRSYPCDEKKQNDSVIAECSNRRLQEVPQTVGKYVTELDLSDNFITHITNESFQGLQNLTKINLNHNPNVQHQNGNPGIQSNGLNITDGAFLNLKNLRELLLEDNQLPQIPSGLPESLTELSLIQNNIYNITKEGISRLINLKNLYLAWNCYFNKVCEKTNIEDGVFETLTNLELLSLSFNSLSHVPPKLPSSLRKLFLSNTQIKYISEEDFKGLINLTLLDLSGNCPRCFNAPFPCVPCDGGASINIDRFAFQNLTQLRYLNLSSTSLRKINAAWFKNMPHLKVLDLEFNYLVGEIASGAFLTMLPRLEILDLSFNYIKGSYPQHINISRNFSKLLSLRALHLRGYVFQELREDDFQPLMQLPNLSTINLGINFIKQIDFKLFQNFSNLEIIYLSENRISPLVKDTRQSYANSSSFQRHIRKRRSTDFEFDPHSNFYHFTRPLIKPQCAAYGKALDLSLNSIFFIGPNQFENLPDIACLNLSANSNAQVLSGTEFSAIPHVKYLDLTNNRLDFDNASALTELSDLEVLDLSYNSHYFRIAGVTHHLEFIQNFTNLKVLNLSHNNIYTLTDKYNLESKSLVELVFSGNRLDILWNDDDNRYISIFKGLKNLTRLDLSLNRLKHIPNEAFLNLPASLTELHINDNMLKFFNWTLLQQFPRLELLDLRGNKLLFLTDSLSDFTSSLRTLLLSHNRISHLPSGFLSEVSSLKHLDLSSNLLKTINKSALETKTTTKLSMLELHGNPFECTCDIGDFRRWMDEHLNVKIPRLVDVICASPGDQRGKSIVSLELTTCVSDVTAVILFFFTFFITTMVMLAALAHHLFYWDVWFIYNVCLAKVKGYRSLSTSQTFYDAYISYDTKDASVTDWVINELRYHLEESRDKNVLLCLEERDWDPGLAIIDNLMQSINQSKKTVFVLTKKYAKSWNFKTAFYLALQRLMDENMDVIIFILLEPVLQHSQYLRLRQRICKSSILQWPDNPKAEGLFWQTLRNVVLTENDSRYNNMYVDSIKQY
Summary of the method: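 TLR8/sAP HEK293 reporter cells, about 10^5 cells/ml, were exposed to graded ligand concentrations, and sAP was read at 620 nm with a chromogenic detection medium. Maximal response was compared across the dose-response curve, with area under the curve also reported. Quadruplicate samples were used.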

Toll-like receptor 2 = Toll-like receptor 2 (Homo sapiens, UniProt O60603); assay: Agonist activity at human TLR2 stably expressed in HEK293 cells cotransfected with secreted alkaline phosphatase assessed as induction of NFkappaB activation by quanti-blue SEAP reporter gene based spectrophotometric method
Sequence of Toll-like receptor 2 (O60603 whole entry): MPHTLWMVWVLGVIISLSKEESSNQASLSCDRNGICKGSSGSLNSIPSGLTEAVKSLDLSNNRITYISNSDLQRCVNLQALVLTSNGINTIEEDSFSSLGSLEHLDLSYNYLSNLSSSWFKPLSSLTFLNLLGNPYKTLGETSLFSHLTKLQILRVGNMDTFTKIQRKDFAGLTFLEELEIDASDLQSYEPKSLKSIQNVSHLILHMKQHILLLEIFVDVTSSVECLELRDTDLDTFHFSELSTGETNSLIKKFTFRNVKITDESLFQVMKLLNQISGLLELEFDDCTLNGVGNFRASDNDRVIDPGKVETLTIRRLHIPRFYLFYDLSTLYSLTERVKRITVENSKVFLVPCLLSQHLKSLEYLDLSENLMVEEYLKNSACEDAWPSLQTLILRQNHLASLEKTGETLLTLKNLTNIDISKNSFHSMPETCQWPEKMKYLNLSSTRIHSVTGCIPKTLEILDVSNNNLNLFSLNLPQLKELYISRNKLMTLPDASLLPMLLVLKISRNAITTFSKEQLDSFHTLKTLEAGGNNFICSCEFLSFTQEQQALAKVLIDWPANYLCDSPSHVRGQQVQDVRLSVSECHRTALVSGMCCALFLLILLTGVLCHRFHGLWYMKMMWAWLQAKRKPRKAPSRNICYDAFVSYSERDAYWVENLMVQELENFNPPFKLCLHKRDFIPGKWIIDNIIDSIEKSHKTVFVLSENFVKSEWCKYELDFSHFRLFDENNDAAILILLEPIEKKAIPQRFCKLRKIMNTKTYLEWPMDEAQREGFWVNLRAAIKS
Summary of the method: (§1)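 HEK293 cells stably co-transfected with the matching human TLR (2, 3, 4, 5, 7, 8 or 9) and NF-κB/AP-1-driven secreted alkaline phosphatase were kept in selection medium. About 10^5 cells/ml were incubated with graded concentrations of stimulus. sAP was read at 620 nm with a chromogen in detection medium. EC50 came from four-parameter logistic fits on quadruplicates.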

[2] = molecular target: Toll-like receptor 3 (Homo sapiens) (UniProt O15455); assay: Agonist activity at human TLR3 stably expressed in HEK293 cells cotransfected with secreted alkaline phosphatase assessed as induction of NFkappaB activation by quanti-blue SEAP reporter gene based spectrophotometric method; summary of the method: as §1
Sequence of Toll-like receptor 3 (Homo sapiens) (O15455 whole entry): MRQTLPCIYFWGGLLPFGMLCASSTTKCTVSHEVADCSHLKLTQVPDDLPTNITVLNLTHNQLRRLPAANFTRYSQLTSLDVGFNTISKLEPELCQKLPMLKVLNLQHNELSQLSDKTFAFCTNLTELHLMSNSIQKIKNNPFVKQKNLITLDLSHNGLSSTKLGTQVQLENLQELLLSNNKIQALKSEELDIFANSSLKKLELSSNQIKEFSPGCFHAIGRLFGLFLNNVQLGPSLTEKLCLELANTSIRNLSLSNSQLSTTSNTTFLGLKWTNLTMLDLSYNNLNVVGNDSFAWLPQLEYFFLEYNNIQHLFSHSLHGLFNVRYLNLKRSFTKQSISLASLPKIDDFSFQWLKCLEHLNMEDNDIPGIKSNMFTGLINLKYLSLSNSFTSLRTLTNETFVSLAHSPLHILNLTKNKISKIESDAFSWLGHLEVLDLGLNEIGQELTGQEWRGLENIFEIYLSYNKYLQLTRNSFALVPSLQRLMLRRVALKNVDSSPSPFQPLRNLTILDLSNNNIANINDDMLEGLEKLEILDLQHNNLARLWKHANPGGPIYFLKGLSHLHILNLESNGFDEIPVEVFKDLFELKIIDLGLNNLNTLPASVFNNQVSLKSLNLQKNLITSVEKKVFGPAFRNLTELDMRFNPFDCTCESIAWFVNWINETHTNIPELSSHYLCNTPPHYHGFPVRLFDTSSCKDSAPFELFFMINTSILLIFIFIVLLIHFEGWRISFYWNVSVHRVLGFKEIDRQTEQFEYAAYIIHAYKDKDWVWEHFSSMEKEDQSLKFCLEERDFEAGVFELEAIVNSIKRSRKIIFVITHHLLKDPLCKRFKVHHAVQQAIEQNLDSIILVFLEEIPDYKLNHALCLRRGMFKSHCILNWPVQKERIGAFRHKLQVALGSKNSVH

Toll-like receptor 4 = Toll-like receptor 4 (Homo sapiens, UniProt O00206); assay: Agonist activity at human TLR4 stably expressed in HEK293 cells cotransfected with secreted alkaline phosphatase assessed as induction of NFkappaB activation by quanti-blue SEAP reporter gene based spectrophotometric method; summary of the method: as §1
Sequence of Toll-like receptor 4 (O00206 whole entry): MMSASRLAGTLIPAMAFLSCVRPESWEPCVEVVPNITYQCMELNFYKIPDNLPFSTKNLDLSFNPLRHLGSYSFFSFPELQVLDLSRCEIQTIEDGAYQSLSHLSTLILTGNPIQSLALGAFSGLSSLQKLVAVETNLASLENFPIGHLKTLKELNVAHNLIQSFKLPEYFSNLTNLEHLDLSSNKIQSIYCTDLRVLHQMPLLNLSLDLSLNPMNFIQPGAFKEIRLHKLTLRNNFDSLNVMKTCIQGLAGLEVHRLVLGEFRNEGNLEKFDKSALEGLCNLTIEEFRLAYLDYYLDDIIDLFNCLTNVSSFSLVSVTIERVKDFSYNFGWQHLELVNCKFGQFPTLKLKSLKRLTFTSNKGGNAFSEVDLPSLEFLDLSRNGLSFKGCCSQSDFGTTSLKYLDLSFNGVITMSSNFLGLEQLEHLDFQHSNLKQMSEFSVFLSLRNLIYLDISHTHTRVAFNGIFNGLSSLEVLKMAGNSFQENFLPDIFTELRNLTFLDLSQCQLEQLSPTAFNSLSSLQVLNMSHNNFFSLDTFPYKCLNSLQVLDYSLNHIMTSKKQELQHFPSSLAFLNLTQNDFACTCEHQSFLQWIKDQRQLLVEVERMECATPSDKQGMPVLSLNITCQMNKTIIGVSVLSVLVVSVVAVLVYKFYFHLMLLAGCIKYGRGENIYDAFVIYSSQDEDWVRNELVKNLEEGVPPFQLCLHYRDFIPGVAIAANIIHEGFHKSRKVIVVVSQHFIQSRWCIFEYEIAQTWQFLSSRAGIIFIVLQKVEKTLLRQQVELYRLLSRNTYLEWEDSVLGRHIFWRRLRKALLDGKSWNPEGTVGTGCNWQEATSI

Toll-like receptor 5 = Toll-like receptor 5 (Homo sapiens, UniProt O60602); assay: Agonist activity at human TLR5 stably expressed in HEK293 cells cotransfected with secreted alkaline phosphatase assessed as induction of NFkappaB activation by quanti-blue SEAP reporter gene based spectrophotometric method; summary of the method: as §1
Sequence of Toll-like receptor 5 (O60602 whole entry): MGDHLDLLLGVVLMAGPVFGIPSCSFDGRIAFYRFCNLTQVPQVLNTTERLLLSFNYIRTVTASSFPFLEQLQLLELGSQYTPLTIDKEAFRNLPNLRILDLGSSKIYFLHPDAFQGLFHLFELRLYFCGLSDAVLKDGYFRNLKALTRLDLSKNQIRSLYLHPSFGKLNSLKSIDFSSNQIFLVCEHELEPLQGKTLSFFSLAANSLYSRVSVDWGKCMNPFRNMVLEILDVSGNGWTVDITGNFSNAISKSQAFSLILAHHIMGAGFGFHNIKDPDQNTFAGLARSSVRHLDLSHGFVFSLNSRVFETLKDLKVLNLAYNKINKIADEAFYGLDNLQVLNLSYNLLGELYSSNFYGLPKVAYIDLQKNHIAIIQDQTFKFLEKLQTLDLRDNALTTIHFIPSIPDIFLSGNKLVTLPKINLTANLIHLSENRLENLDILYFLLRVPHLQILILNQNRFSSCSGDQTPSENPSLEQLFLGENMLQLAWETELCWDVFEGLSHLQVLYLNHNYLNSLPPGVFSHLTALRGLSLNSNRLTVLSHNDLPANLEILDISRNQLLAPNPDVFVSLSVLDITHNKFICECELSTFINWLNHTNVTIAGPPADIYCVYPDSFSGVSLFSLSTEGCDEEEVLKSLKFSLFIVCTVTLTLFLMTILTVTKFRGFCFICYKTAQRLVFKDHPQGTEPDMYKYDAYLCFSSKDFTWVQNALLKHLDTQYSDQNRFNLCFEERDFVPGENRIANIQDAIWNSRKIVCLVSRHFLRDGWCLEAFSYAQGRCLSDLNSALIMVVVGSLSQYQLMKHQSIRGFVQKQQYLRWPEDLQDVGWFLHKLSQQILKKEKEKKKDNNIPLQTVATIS

[3] = molecular target: T2, Toll-like receptor 7 (Homo sapiens) (UniProt Q9NYK1); assay: Agonist activity at human TLR7 stably expressed in HEK293 cells cotransfected with secreted alkaline phosphatase assessed as induction of NFkappaB activation by quanti-blue SEAP reporter gene based spectrophotometric method; summary of the method: as §1
T2 sequence (whole entry): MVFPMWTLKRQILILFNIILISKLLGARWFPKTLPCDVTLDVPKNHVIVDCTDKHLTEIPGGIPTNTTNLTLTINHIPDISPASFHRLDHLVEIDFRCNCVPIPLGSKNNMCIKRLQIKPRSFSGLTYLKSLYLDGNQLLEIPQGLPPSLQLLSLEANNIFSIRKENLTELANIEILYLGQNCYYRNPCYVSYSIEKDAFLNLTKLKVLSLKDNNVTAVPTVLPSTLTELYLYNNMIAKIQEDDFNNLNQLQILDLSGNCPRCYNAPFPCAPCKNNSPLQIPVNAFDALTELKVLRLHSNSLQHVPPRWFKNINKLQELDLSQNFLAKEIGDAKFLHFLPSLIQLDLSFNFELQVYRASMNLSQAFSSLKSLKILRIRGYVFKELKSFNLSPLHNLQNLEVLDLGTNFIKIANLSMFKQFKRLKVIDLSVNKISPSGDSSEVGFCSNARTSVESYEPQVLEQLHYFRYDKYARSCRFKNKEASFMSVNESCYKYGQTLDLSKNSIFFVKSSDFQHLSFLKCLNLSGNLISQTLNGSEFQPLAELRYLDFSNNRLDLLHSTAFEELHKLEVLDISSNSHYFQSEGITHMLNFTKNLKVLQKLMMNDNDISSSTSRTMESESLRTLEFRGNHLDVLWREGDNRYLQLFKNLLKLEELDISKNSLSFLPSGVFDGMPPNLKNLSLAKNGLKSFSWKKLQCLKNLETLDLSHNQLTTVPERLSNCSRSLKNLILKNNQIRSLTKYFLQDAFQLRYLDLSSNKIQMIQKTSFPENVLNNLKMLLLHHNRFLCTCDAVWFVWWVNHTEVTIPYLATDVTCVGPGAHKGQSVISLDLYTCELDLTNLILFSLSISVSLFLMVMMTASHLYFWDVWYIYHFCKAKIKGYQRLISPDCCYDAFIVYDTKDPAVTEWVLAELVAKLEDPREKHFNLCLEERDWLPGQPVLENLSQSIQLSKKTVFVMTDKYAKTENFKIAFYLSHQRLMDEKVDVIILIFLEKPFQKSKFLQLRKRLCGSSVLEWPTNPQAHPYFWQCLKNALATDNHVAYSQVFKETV

CCCCCn1cc(-c2ccc(C)cc2C)nc1N
RUmax [1]: 1.2 | Activity (Toll-like receptor 2): inactive | Activity [2]: inactive | Activity (Toll-like receptor 4): inactive | Activity (Toll-like receptor 5): inactive | Activity [3]: inactive

CCCCCn1cc(-c2ccc(C)cc2)nc1N
RUmax [1]: 0.9 | Activity (Toll-like receptor 2): inactive | Activity [2]: inactive | Activity (Toll-like receptor 4): inactive | Activity (Toll-like receptor 5): inactive | Activity [3]: inactive

CCCCCn1cc(-c2ccccc2CO)nc1N
RUmax [1]: 1.6 | Activity (Toll-like receptor 2): inactive | Activity [2]: inactive | Activity (Toll-like receptor 4): inactive | Activity (Toll-like receptor 5): inactive | Activity [3]: inactive

CCCCCn1cc(-c2ccccc2F)nc1N
RUmax [1]: 1.4 | Activity (Toll-like receptor 2): inactive | Activity [2]: inactive | Activity (Toll-like receptor 4): inactive | Activity (Toll-like receptor 5): inactive | Activity [3]: inactive

CCCCCn1cc(-c2ccc(OC)cc2)nc1N
RUmax [1]: 0.7 | Activity (Toll-like receptor 2): inactive | Activity [2]: inactive | Activity (Toll-like receptor 4): inactive | Activity (Toll-like receptor 5): inactive | Activity [3]: inactive

CCCCCn1ccnc1N
RUmax [1]: 1.2 | Activity (Toll-like receptor 2): inactive | Activity [2]: inactive | Activity (Toll-like receptor 4): inactive | Activity (Toll-like receptor 5): inactive | Activity [3]: inactive

CCCCCn1cc(-c2ccccc2O)nc1N
RUmax [1]: 0.9 | Activity (Toll-like receptor 2): inactive | Activity [2]: inactive | Activity (Toll-like receptor 4): inactive | Activity (Toll-like receptor 5): inactive | Activity [3]: inactive

CCCCCn1c(N)nc(-c2ccccc2)c1-c1ccccc1
RUmax [1]: 0.52 | Activity (Toll-like receptor 2): inactive | Activity [2]: inactive | Activity (Toll-like receptor 4): inactive | Activity (Toll-like receptor 5): inactive | Activity [3]: inactive

CCCCCn1cc(-c2cc(OC)c(OC)c(OC)c2)nc1N
RUmax [1]: 0.8 | Activity (Toll-like receptor 2): inactive | Activity [2]: inactive | Activity (Toll-like receptor 4): inactive | Activity (Toll-like receptor 5): inactive | Activity [3]: inactive

CCCCCn1cc(-c2cccc(C)c2)nc1N
RUmax [1]: 1 | Activity (Toll-like receptor 2): inactive | Activity [2]: inactive | Activity (Toll-like receptor 4): inactive | Activity (Toll-like receptor 5): inactive | Activity [3]: inactive

CCCCCn1cc(CCc2ccccc2)nc1N
RUmax [1]: 0.9 | Activity (Toll-like receptor 2): inactive | Activity [2]: inactive | Activity (Toll-like receptor 4): inactive | Activity (Toll-like receptor 5): inactive | Activity [3]: inactive

CCCCCn1cc(-c2cccc(F)c2)nc1N
RUmax [1]: 1.6 | Activity (Toll-like receptor 2): inactive | Activity [2]: inactive | Activity (Toll-like receptor 4): inactive | Activity (Toll-like receptor 5): inactive | Activity [3]: inactive

CCCCCn1cc(-c2cccc3ccccc23)nc1N
RUmax [1]: 0.9 | Activity (Toll-like receptor 2): inactive | Activity [2]: inactive | Activity (Toll-like receptor 4): inactive | Activity (Toll-like receptor 5): inactive | Activity [3]: inactive

CCCCCn1cc(-c2ccc(C(=O)OC)cc2)nc1N
RUmax [1]: 0.7 | Activity (Toll-like receptor 2): inactive | Activity [2]: inactive | Activity (Toll-like receptor 4): inactive | Activity (Toll-like receptor 5): inactive | Activity [3]: inactive

CCCCCn1cc(-c2ccc(F)cc2)nc1N
RUmax [1]: 2 | Activity (Toll-like receptor 2): inactive | Activity [2]: inactive | Activity (Toll-like receptor 4): inactive | Activity (Toll-like receptor 5): inactive | Activity [3]: inactive

CCCCCn1cc(-c2ccc3ccccc3c2)nc1N
RUmax [1]: 0.42 | Activity (Toll-like receptor 2): inactive | Activity [2]: inactive | Activity (Toll-like receptor 4): inactive | Activity (Toll-like receptor 5): inactive | Activity [3]: inactive

CCCCCn1cc(-c2cccnc2)nc1N
RUmax [1]: 1.8 | Activity (Toll-like receptor 2): inactive | Activity [2]: inactive | Activity (Toll-like receptor 4): inactive | Activity (Toll-like receptor 5): inactive | Activity [3]: inactive

CCCCCn1cc(-c2cccc(C(F)(F)F)c2)nc1N
RUmax [1]: 0.6 | Activity (Toll-like receptor 2): inactive | Activity [2]: inactive | Activity (Toll-like receptor 4): inactive | Activity (Toll-like receptor 5): inactive | Activity [3]: inactive
